Format in all cases: functional
Assay [1] concerns Candida albicans. As to the kind of experiment: Antifungal activity against Candida albicans by broth dilution method. In outline:
(§1)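 Broth dilution screen. Compounds tested at 40 μg to 600 μg. MIC was read as the lowest concentration preventing visible growth. Solvent controls were included. Ciprofloxacin (antibacterial) and fluconazole (antifungal) were run under similar conditions as reference drugs.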
Background: Broth dilution looks for growth in wells or tubes with falling amounts of substance.

In assay [2] the test system is Pseudomonas aeruginosa. The experiment in a line: Antibacterial activity against Pseudomonas aeruginosa by broth dilution method. The procedure, abridged:
as §1

In assay [3] the test system is Escherichia coli. The experiment in a line: Antibacterial activity against Escherichia coli by broth dilution method. In outline: as §1
Assay [4] has as its system Bacillus subtilis. As to the kind of experiment: Antibacterial activity against Bacillus subtilis by broth dilution method. The procedure, abridged:
as §1

Assay [5] has as its system Staphylococcus aureus. As to the kind of experiment: Antibacterial activity against Staphylococcus aureus by broth dilution method. The procedure, abridged: as §1

Converted amounts (≈) assume the structure as drawn. A value given as a limit tells only on which side of the number the result lay.

13 molecules from ChEMBL document CHEMBL3124818, “Synthesis and antimicrobial evaluation of amide derivatives of benzodifuran-2-carboxylic acid” (2014) can be followed below.

`Cc1ccc(NC(=O)c2oc3cc4occ(C)c4cc3c2C)cc1`: the MIC in assay [1] was ≥ 600 µg/mL; in assay [2], ≥ 600 µg/mL; in assay [3], ≥ 600 µg/mL; in assay [4], 200 µg/mL (≈ 626 µM); in assay [5], 200 µg/mL (≈ 626 µM).
Regarding `OC(Cn1cncn1)(Cn1cncn1)c1ccc(F)cc1F` [FLUCONAZOLE], the lowest concentration to inhibit growth in assay [1] (MIC) was 5 µg/mL (≈ 16.3 µM).
Take `Cc1coc2cc3oc(C(=O)N4CCCCC4)c(C)c3cc12`: the minimal inhibitory concentration (MIC) in assay [1] was ≥ 600 µg/mL; in assay [2], ≥ 600 µg/mL; in assay [3], 600 µg/mL (≈ 2020 µM); in assay [4] it was 200 µg/mL (≈ 673 µM); in assay [5] it was 400 µg/mL (≈ 1350 µM).
With `O=C(O)c1cn(C2CC2)c2cc(N3CCNCC3)c(F)cc2c1=O` [CIPROFLOXACIN], the minimum inhibitory concentration (MIC) is 7.5 µg/mL (≈ 22.6 µM) in assay [2], 15 µg/mL (≈ 45.3 µM) in assay [3], 2 µg/mL (≈ 6.04 µM) in assay [4] and 5 µg/mL (≈ 15.1 µM) in assay [5].
Regarding `Cc1coc2cc3oc(C(=O)Nc4ccc(Cl)cc4)c(C)c3cc12`, the MIC in assay [1] is ≥ 600 µg/mL; in assay [2], ≥ 600 µg/mL; in assay [3], 200 µg/mL (≈ 589 µM); in assay [4] it was 200 µg/mL (≈ 589 µM); in assay [5] it was 400 µg/mL (≈ 1180 µM).
In the case of `Cc1coc2cc3oc(C(=O)Nc4ccccc4)c(C)c3cc12`, the minimal inhibitory concentration (MIC) in assay [1] was found to be 600 µg/mL (≈ 1970 µM); in assay [2], 600 µg/mL (≈ 1970 µM); in assay [3], 600 µg/mL (≈ 1970 µM); in assay [4], 400 µg/mL (≈ 1310 µM); in assay [5] it was 600 µg/mL (≈ 1970 µM).
As for `Cc1coc2cc3oc(C(=O)N4CCOCC4)c(C)c3cc12`, the MIC in assay [1] was ≥ 600 µg/mL; in assay [2] it was ≥ 600 µg/mL; in assay [3], 600 µg/mL (≈ 2000 µM); in assay [4], 200 µg/mL (≈ 668 µM); in assay [5], 400 µg/mL (≈ 1340 µM).
`Cc1coc2cc3oc(C(=O)N4CCCC4)c(C)c3cc12`: the minimal inhibitory concentration (MIC) in assay [1] is 600 µg/mL (≈ 2120 µM); in assay [2], ≥ 600 µg/mL; in assay [3] it was 400 µg/mL (≈ 1410 µM); in assay [4], 400 µg/mL (≈ 1410 µM); in assay [5], 160 µg/mL (≈ 565 µM).
For the molecule `CCN(CC)C(=O)c1oc2cc3occ(C)c3cc2c1C`, the MIC in assay [1] amounted to 600 µg/mL (≈ 2100 µM); in assay [2], 600 µg/mL (≈ 2100 µM); in assay [3], 400 µg/mL (≈ 1400 µM); in assay [4], 400 µg/mL (≈ 1400 µM); in assay [5], 160 µg/mL (≈ 561 µM).
For `Cc1coc2cc3oc(C(=O)Nc4ccc(C(=O)O)cc4)c(C)c3cc12`, the minimum inhibitory concentration (MIC) in assay [1] worked out at 600 µg/mL (≈ 1720 µM); in assay [2], 600 µg/mL (≈ 1720 µM); in assay [3] it was 400 µg/mL (≈ 1150 µM); in assay [4], 160 µg/mL (≈ 458 µM); in assay [5], 600 µg/mL (≈ 1720 µM).
On to `Cc1coc2cc3oc(C(=O)Nc4ccc(O)cc4)c(C)c3cc12`, for which the MIC in assay [1] is ≥ 600 µg/mL; in assay [2], ≥ 600 µg/mL; in assay [3] it was 600 µg/mL (≈ 1870 µM); in assay [4] it was 200 µg/mL (≈ 622 µM); in assay [5], 600 µg/mL (≈ 1870 µM).
Regarding `Cc1coc2cc3oc(C(=O)N4CCc5ccccc5C4)c(C)c3cc12`, the minimum inhibitory concentration (MIC) in assay [1] was 600 µg/mL (≈ 1740 µM); in assay [2], ≥ 600 µg/mL; in assay [3], ≥ 600 µg/mL; in assay [4], 160 µg/mL (≈ 463 µM); in assay [5], 400 µg/mL (≈ 1160 µM).
Turning to `COc1ccc(NC(=O)c2oc3cc4occ(C)c4cc3c2C)cc1`, the minimum inhibitory concentration (MIC) was ≥ 600 µg/mL in assay [1]; ≥ 600 µg/mL in assay [2]; ≥ 600 µg/mL in assay [3]; 400 µg/mL (≈ 1190 µM) in assay [4]; 160 µg/mL (≈ 477 µM) in assay [5].

By MIC is commonly meant the lowest concentration that inhibits growth of the organism. A higher MIC goes with weaker potency.
